Data published in ChEMBL document CHEMBL1177857, “Functionalized aurones as inducers of NAD(P)H:quinone oxidoreductase 1 that activate AhR/XRE and Nrf2/ARE signaling pathways: synthesis, evaluation and SAR” (Eur J Med Chem, 2010).
Activity calls are given as the source filed them. The calls are words filed in the database; no cut-off is given here. Peptide text beside a SMILES is read from it. * marks the point of attachment. Cbz = O=C(OCc1ccccc1)*

Tests used:
CYP1A1 [1] = target: T1, CYP1A1 (Mus musculus, UniProt P30561); assay: (§1) Induction of Ah receptor in mouse Hepa-1c1c7 cells assessed as induction of CYP1A1 activity at 1 uM after 48 hrs by EROD assay relative to control; assay type: cell-based; settings: Hepa-1c1c7 cells, probe ethoxyresorufin (EROD), read-out: FC
T1 sequence (P30561 whole entry): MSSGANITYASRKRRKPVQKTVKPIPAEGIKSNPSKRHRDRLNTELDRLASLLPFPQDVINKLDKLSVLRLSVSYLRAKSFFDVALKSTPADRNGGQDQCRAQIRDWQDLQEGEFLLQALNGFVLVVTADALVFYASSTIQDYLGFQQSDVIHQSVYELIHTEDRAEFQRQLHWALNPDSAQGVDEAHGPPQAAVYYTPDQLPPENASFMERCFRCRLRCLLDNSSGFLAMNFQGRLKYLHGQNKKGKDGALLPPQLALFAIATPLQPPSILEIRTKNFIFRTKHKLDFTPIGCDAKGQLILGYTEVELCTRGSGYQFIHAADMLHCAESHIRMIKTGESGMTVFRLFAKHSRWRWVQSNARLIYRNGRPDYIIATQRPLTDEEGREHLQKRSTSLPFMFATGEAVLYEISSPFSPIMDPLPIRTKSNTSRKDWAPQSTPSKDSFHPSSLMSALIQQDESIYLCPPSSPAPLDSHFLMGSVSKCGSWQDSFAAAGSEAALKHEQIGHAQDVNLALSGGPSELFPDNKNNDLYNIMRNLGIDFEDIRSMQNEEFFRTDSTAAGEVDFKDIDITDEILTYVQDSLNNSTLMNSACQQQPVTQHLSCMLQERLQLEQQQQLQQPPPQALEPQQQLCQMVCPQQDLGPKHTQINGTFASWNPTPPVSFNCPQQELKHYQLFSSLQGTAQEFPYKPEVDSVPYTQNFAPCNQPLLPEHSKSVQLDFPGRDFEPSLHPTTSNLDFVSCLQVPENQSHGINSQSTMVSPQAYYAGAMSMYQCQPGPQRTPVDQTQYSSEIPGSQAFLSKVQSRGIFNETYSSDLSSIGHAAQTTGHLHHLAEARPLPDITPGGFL
Procedure, shortened: (§2)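 Hepa1c1c7 cells at 10⁴/well grown 24 h, then given compound at one fixed concentration for 48 h. After a PBS wash, cells incubated 40 min at 37 °C with 5 µM 7-ethoxyresorufin plus 2 mM salicylamide. Resorufin fluorescence read at ex 530/em 590 nm. Fold induction = (F cells+compound − F blank)/(F control − F blank); mean ± SD, n = 3.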

[2] = Induction of NQO1 activity in mouse Hepa-1c1c7 cells at 1 uM after 48 hrs relative to control
[3] = Cytotoxicity against mouse Hepa-1c1c7 cells assessed as cell survival at 5 uM after 48 hrs by MTT assay; assay type: cell-based; settings: read-out: Activity
Procedure, shortened: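 MTT (0.5 mg/ml) added for 3 h at 37 °C, formazan dissolved in DMSO and read at 590 nm. Survival (%) = (A treated − A blank)/(A untreated − A blank) × 100.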

Hepa-1c1c7 [4] = assay: Induction of human NQO1 gene expression in mouse Hepa-1c1c7 cells co-transfected with pGL3-ARE at 10 to 25 uM after 24 hrs by luciferase reporter gene assay; assay type: functional, cell-based
Procedure, shortened: (§3)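 Hepa1c1c7 cells at about 50% confluency co-transfected with pGL3-ARE firefly luciferase (human NQO1 ARE) and pRL-CMV Renilla as transfection control. After 24 h, cells exposed to compound (10 or 25 µM). Dual luciferase read-out expressed as fold over control; mean ± SD of 3 independent transfections, t-test.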

[5] = Induction of NQO1 activity in mouse Hepa-1c1c7 cells at 5 uM after 48 hrs relative to control
[6] = Transcriptional activation of Nrf2/ARE signaling pathway in mouse Hepa-1c1c7 cells assessed as increase in cellular GSH level at 10 uM after 24 hrs by Ellman's method; assay type: functional, cell-based
Procedure, shortened: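 Hepa1c1c7 cells at 10⁶/plate grown 24 h, then given compound at 10 µM final for 24 h. Pellets extracted with 3% sulfosalicylic acid. Total GSH measured by DTNB recycling (0.6 mM DTNB, 0.2 mM NADPH, GSH reductase) as ΔA412 over 5 min against a GSH standard curve. Values normalized to Bradford protein from a parallel plate; mean ± SEM, n = 3.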

Hepa-1c1c7 [7] = assay: Induction of human NQO1 gene expression in mouse Hepa-1c1c7 cells co-transfected with pGL3-ARE at 25 uM after 24 hrs by luciferase reporter gene assay; assay type: functional, cell-based; procedure, shortened: as §3
CYP1A1 [8] = target: T1, CYP1A1; assay: Induction of Ah receptor in mouse Hepa-1c1c7 cells assessed as induction of CYP1A1 activity at 10 uM after 48 hrs by EROD assay relative to control; assay type: cell-based; settings: probe ethoxyresorufin (EROD), read-out: FC; procedure, shortened: as §2
Hepa-1c1c7 [9] = assay: Increase of Nrf2 protein level in mouse Hepa-1c1c7 cells at 10 uM for 6 hrs Western blotting relative to control; assay type: functional, cell-based
Procedure, shortened: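 Hepa1c1c7 cells exposed to compound at 10 µM for 6 h, with MG132 (25 µM) as reference. Lysates made in digitonin/EDTA with protease inhibitors; 50 µg protein run on 15% SDS-PAGE, blotted to nitrocellulose and probed for Nrf2 with β-actin loading control. Bands quantified by densitometry against untreated control, 3 experiments, independent t-test.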

Hepa-1c1c7 [10] = assay: Increase of Nrf2 protein level in mouse Hepa-1c1c7 cells at 10 uM for 6 hrs Western blotting relative to control
[11] = target: NAD(P)H dehydrogenase [quinone] 1 (Homo sapiens) (UniProt P15559); assay: Induction of […] NQO1 activity in mutant mouse BPrc1 cells assessed as concentration require for 2 fold induction after 48 hrs; assay type: cell-based
NAD(P)H dehydrogenase [quinone] 1 (Homo sapiens), sequence (P15559 whole entry): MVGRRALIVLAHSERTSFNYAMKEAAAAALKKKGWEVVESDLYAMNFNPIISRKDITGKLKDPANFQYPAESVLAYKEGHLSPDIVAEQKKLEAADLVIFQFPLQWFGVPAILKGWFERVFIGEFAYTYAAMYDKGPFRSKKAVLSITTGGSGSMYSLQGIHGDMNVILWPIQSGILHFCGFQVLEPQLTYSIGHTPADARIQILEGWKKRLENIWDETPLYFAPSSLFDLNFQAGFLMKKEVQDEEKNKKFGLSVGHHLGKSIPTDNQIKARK
Procedure, shortened: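 Mutant Hepa1c1c7 line (Bp^rc1, defective Ah-receptor pathway) seeded at 10⁴ cells/well for 24 h, then exposed to compound for 48 h; final DMSO ≤0.5%. Cells lysed with 0.8% digitonin/2 mM EDTA. NQO1 read by menadione-driven MTT reduction (NADP, glucose-6-phosphate regenerating system, FAD, pH 7.4), stopped after 5 min with dicoumarol, A590. Activity taken relative to blank and control wells; CD = concentration doubling basal activity; mean ± SD of 3 determinations.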

[12] = target: T2, Aryl hydrocarbon receptor (Mus musculus, UniProt P30561); assay: as §1; assay type: cell-based; settings: hepa-1c1c7, 48 h, 1 µM; procedure, shortened: as §2
T2 sequence (P30561 whole entry): T1 sequence (P30561 whole entry)

[13] = Upregulation of TrxR protein expression in mouse Hepa-1c1c7 cells at 10 uM after 24 hrs by Western blotting relative to control; assay type: functional, cell-based
Procedure, shortened: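 Hepa1c1c7 cells exposed to compound at 10 µM for 24 h. Digitonin/EDTA lysates (50 µg protein) separated on 15% SDS-PAGE, blotted to nitrocellulose and probed with anti-TrxR antibody. Band intensity compared with untreated control; representative of 3 experiments.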

SMILES | viability at 48 h, 5 µM [3] [%] | Activity (Hepa-1c1c7 [4]) | fold change (FC) [5] | Activity [6] | fold induction at 48 h, 10 µM (CYP1A1 [8]) | Activity (Hepa-1c1c7 [9]) | other results
COc1cc(OC)c2c(c1)O/C(=C\c1ccccc1OC)C2=O | 82 |  |  |  |  |  | fold induction at 48 h, 1 µM (CYP1A1 [1]): 1.56; fold change (FC) [2]: 2.21
O=C1/C(=C/c2ccccc2O)Oc2cc(O)cc(O)c21 | 102 | Active | 2.92 | Active | 1.1 | Active | Activity (Hepa-1c1c7 [7]): Active
CC(C)C[C@@H](C=O)NC(=O)[C@H](CC(C)C)NC(=O)[C@H](CC(C)C)NC(=O)OCc1ccccc1 (Cbz-Leu-Leu-Leu-aldehyde) |  |  |  |  |  |  | Activity (Hepa-1c1c7 [10]): Active
C[S+]([O-])CCCCN=C=S (configuration not stated) [SULFORAPHANE] |  | inactive |  |  |  | Active | Activity [11]: inactive; Activity [12]: 0.92
COc1cc(OC)c2c(c1)O/C(=C\c1ccccc1)C2=O | 93 | Active | 7.7 | Active | 2.04 | Active | Activity [13]: Active
